An excerpt weighted towards active compounds, which were near 2.1% of everything screened.
Runt-CBFb FRET: blocks binding of human RUNX1 Runt domain to CBFb; Q01196+Q13951; Cerulean-Runt/Venus-CBFb FRET ratio 530/480, 1 h; inhibition, % at 20 µM; 220,000 compounds, 0.46% hits; AID 1496;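 active means inhibition over about 50% at 20 µM in the single-dose screen, limit read from the data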;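 further: 0% = DMSO wells and 100% = excess unlabeled CBFb competitor control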
Target sequence (Q01196 whole entry, looked up, the tested form may be a part): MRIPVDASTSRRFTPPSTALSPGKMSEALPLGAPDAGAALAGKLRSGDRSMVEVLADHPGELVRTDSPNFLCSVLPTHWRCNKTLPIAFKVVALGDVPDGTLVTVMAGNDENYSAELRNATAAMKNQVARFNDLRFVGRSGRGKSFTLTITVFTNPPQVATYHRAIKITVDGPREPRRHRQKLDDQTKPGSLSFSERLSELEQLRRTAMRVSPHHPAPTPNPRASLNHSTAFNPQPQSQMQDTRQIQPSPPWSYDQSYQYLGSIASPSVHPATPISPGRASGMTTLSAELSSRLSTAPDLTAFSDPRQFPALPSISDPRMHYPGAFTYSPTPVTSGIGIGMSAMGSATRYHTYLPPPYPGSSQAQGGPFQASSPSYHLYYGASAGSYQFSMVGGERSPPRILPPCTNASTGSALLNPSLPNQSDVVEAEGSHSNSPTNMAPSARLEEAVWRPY
Target sequence (Q13951 whole entry, looked up, the tested form may be a part): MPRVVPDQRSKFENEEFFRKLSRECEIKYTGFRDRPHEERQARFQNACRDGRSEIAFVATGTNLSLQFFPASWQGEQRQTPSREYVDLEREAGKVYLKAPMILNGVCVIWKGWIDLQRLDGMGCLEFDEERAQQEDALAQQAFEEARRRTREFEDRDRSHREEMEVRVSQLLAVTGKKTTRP
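Measured by: fluorescence energy transfer, 422 nm excitation, 530/480 nm emission; Assay system: Cerulean-Runt domain; Medium: Tris pH 7.5 buffer with BSA; Measure: loss of energy transfer signal; Controls: 5 µM unlabeled CBFb as full-inhibition high control; Incubation: protein complex preformed 1 h, compound exposure 1 h, room temperature, dark.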
Hck Nef HTS: inhibitors of human Hck kinase activated by Nef; P08631; Recombinant Hck-YEEI plus Nef, Z-Lyte FRET kinase assay; inhibition, % at 20 µM; 220,000 compounds, 0.68% hits;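 active means Hck-Nef kinase inhibition above about 50%, limit read from the data; inactive means inhibition below that limit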;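 further: 0% = DMSO with Hck plus Nef and 100% = Hck alone without Nef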
RanGTP-Imp inh: disruptors of Ran-importin-beta complex formation – biochemical, FRET, CFP-Ran, YFP-importin-beta, homogeneous, primary screen. cell-free CFP-Ran/YFP-importin-beta FRET ratio. inhibition, % (no concentration beside the values). 300,000 compounds, 1.1% hits. AID 2216;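 active means more than half of the replicate wells show a fall in the fluorescence ratio signal beyond about 16%, limit read from the data, passing the limit was not always enough; inconclusive means exactly half of the replicate wells pass the set limit; inactive means fewer than half of replicates pass the limit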;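 further: 0% = DMSO wells and 100% = Ran loaded with GDP instead of GTP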
Runt-SMMHC FRET: Runt domain-CBFb-SMMHC interaction inhibition | inhibition, % at 20 µM | AID 1434 | 220,000 compounds, 0.74% hits | Q01196+Q13951 | Cerulean-Runt/Venus-CBFb-SMMHC FRET ratio 530/480, 1 h;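 active means mean inhibition across duplicate retests at 20 µM reaching about 50%, limit read from the data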;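 further: 0% = DMSO wells and 100% = wells with excess untagged CBFb-SMMHC; inhibitors lower the FRET ratio by blocking Runt binding to CBFb-SMMHC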
p-CIP stab down: lowers stability of the mouse p/CIP coactivator protein | F442A p/CIP-EGFP cells, EGFP fluorescence, 16 h | 290,000 compounds, 0.01% hits | decrease of EGFP signal, % at 10 µM | Q05BA5;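 active means EGFP signal decrease of at least 30% at 10 µM or well 3 SD below plate mean, unless failing retest; inactive means the rest, including hits failing retest or dose response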
DSG3 Ab inh: human desmoglein-3 autoantibody binding inhibition | DSG3-coupled beads, scFv-anti-DSG3-GFP binding, flow cytometry; stronger effect = lower value | binding (percent of control), % at 10 µM | 310,000 compounds, 0.48% hits | AID 588358;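 active means binding more than 3 SD below its plate's average and above zero; inconclusive means below that plate limit but binding exactly zero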;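 further: hits lower antibody fragment binding to DSG3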
* = called active by the depositor; ? = inconclusive; . = no result shown; + = active, no number.

SMILES	Runt-CBFb FRET	Hck Nef HTS	RanGTP-Imp inh	Runt-SMMHC FRET	p-CIP stab down	DSG3 Ab inh
OCCN1CCN(Cc2cc(Cl)c3cccnc3c2O)CC1	4	1	40*	-6	-9	103
COc1ccc(CC(=O)Nc2nn(C)c3nc4c(C)cccc4cc23)cc1	11	19	6	72*	-3	93
O=C(Nc1cccc(Cl)c1)NC1CC2CCC(C1)N2Cc1ccco1 (configuration not stated)	2	-11	33*	-2	3	99
CCCc1cc(=O)oc2cc(OCC(=O)NCc3cccs3)ccc12	-1	3	-5	2	4	46*
CCN(CC)c1ccc2cc(S(=O)(=O)c3ccc(Cl)cc3)c(=O)oc2c1	6	6	128*	81*	-8	105
COc1cccc(CNC(=O)c2cnc(-c3ccccn3)nc2C(F)(F)F)c1	0	-3	30*	6	-7	.
CN(C)S(=O)(=O)c1cccc(C(=O)Nc2ccccc2[N+](=O)[O-])c1	1	-1	4	-6	-17	103
CCOCCCNC(=O)c1cc2c(=O)n3cccc(C)c3nc2s1	.	.	-1	.	48	102
C=CCN(CC=C)c1nc2ccccc2nc1C(C#N)C(=O)OC(C)C (configuration not stated)	16	0	29*	115*	-20	105
COc1ccc(C(=O)NC(C)c2ccc(-n3ccnc3)cc2)cc1S(=O)(=O)N1CCOCC1 (configuration not stated)	.	.	.	.	.	101
Cc1oc(-c2cc(F)cc(F)c2)nc1CN1CCN(C(=O)c2ccco2)CC1	.	.	6	.	-6	101
CCc1ccc(/C(C)=N/NC(=O)CNC(=O)/C=C/c2ccco2)cc1	.	.	2	.	.	64*
Ic1ccc(N2CCN(Cc3c[nH]c4ncccc34)CC2)cc1	.	.	.	.	.	114
O=C(CCS(=O)(=O)c1ccccc1)Nc1nc(-c2cccs2)cs1	-2	-4	7	0	-4	69*
CCc1ccc2[nH]cc(S(=O)(=O)c3ccc(C)c(C)c3)c(=O)c2c1	.	.	-1	.	-6	97
CCc1c(C)c(C#N)c2nc3ccccc3n2c1NCc1ccccn1	32	21	12	65*	6	.
Cc1ccc(C(=O)NC(=S)N(C)C2CCCCC2)cc1	.	.	-1	.	-19	113
Cc1ccc(C(=O)NCCSC(C)(C)C)cc1	1	2	?	1	-7	?
CCCn1c(=N)c(C(=O)NCC2CCCO2)cc2c(=O)n3cccc(C)c3nc21 (configuration not stated)	12	192*	184*	38	-8	96
COc1cc(O)c2c(c1)OC(c1ccc(O)cc1)CC2=O (configuration not stated)	-1	31	-2	0	-2	108
Cc1c(NC(=O)c2cc(-c3ccc(F)cc3)nc3ccccc23)c(=O)n(-c2ccccc2)n1C	.	.	.	.	.	67*
CC(C)Cn1nc(NC(=O)c2cccs2)c2cc3ccccc3nc21	34	-74	64*	57*	-18	103
N=c1oc2ccc3ccccc3c2cc1C(N)=S	118*	23	76*	92*	-10	80*
CCOC(=O)C1CCN(C(=O)c2ccc(Cl)c(Cl)c2)CC1	1	-1	.	8	-6	102
Cc1nc(NS(=O)(=O)c2ccccc2)sc1NC(=O)Nc1ccccc1	5	17	13	4	-8	28*
SMILES	Runt-CBFb FRET	Hck Nef HTS	RanGTP-Imp inh	Runt-SMMHC FRET	p-CIP stab down	DSG3 Ab inh
CCOC(=O)CSc1nc(-c2ccccc2)nc2ccc(C)cc12	0	13	-1	2	-3	76*
CC(=O)Nc1ccc(-c2ccc(NC(C)=O)cc2)cc1	0	21	-3	-2	3	88
Cc1ccccc1OCc1occc1C(=O)Nc1cccc(-n2cnnn2)c1	.	.	-1	.	-2	94
COc1ccc(C(CC(=O)NCc2ccccc2)C(C)C)cc1 (configuration not stated)	0	3	5	0	-2	116
Cc1c(NC(=O)CN2CCCC(C)C2)ccc2nsnc12 (configuration not stated)	1	20	-3	4	0	99
COc1ccccc1OCCn1cc(/C=C(\C#N)C(=O)NCc2ccco2)c2ccccc21	0	3	2	-8	-7	99
C/C=C\C=C/C(=O)Nc1cccc(C2=NOC3(C2)C[C@@H](C(N)=O)N(C(=O)C2(C)CC2)C3)c1 (some centres not stated)	3	14	0	3	-14	91*
COc1ccc(C2=C/C(=C\c3cccc(OC(C)=O)c3)C(=O)O2)cc1	-36	1	43*	39	-14	119
CCCc1cc(=O)oc2c(CN(CC)CC)c(O)c(Cl)cc12	91*	+	24*	129*	0	87
Cc1ccc(S(=O)(=O)NCCC(=O)Oc2ccc3ccc(=O)oc3c2)cc1	36	93*	8	56*	-6	94
CC1=C([N+](=O)[O-])C(c2ccccc2Cl)NC(=O)N1C (configuration not stated)	.	.	0	.	4	92
CC(C)(C)c1csc(NC(=O)c2cccnc2)n1	.	.	36*	.	-10	117
CN1CCc2c(sc(/N=C/c3c[nH]c4ccccc34)c2C#N)C1	50	27	4	3	-11	115
COc1cccc2sc3ccc(C#CC4(N)CCCCC4)cc3c(=O)c12	.	.	55*	.	2	106
CCOC(=O)N1CCC(N2C(=O)c3ccc(C(=O)Nc4cccc(OC)c4)cc3C2=O)CC1	.	.	2	.	5	107
COc1ccc(OC)c(N(CCN2C(=O)c3ccccc3C2=O)C(=O)C2CCC(=O)C2C)c1 (configuration not stated)	.	.	.	.	.	99
C/C(=N\NC(=O)c1c(C)nc2ccccn12)c1ccccc1F	.	.	-1	.	-5	99
CCCCN(C(=O)C1CC(=O)N(c2ccc(CC)cc2)C1)c1c(N)n(CCC)c(=O)[nH]c1=O (configuration not stated)	.	.	.	.	.	99
O=C(Nc1cccc(C(=O)O)c1)/C(=C\c1ccc(F)cc1)NC(=O)c1ccco1	.	.	5	.	1	109
CCc1nnc(NC(=O)C(C)C)s1	0	1	6	-1	2	107
CCCCn1nc(NC(=O)COC)c2cc3ccc(C)cc3nc21	.	.	5	.	1	90
O=[N+]([O-])c1ccccc1S(=O)(=O)N1CCN(Cc2ccc3c(c2)OCO3)CC1	2	2	0	1	-10	37*

Source: PubChem (several laboratories)
